Like-named read-outs stand apart in the source and are kept apart here.
Tests used:
[1] = system: NRF2 activity (NQO1-YFP signal, CDDO-activated); assay: High-throughput screen and dose response: NRF2 activity; assay type: cell-based, human; conditions: Homo sapiens, NCI-H1299, read-out: NRF2 inhibition (IC50, μM)
Method in brief: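 NQO1-YFP H1299 reporter cells (YFP in NQO1 intron 1, constitutive mCherry) were seeded 1000/well in 384-well plates and cultured overnight. Primary screen: 1 μM compound in 0.1% DMSO, one well each, with CDDO 200 nM and 0.1% DMSO controls. Retests used 10-point serial dilutions from 10 µM in triplicate, with brusatol control. Imaged at 0, 24, 48, 64 h (YFP = NRF2 activity, mCherry = viability); IC₅₀ by curve fit.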

KYSE180 cells = assay: High-content cytotoxicity screen; assay type: cell-based, human; conditions: Homo sapiens, KYSE-180, 72 h, read-out: Cell proliferation (IC50, μM)
Method in brief: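 Cells were seeded at 1200/well in 384-well plates and cultured overnight. Test compound was added at […] serial dilution from 10 µM, in triplicate, for 3 days. Controls were 0.1% DMSO (negative), 30 µM benzethonium chloride and 0.1% Triton X-100 added just before staining (positive). Cells were stained with 0.5 µg/ml Hoechst and 100 nM YOYO1, four 4× images per well. Normalized total-cell and dead-cell percentages were fitted for IC₅₀.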

[2] = system: NRF2 and NQO1 expression in NRF2^Mut-KYSE70 cells; assay: Western blotting of NRF2 and NQO1 expression in KYSE70 cells; assay type: cell-based, human; conditions: KYSE70 cells
Method in brief: (§1)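 Nuclear and cytosolic fractions prepared with an extraction kit, or whole-cell lysates in RIPA buffer. Proteins separated by SDS-PAGE, transferred to nitrocellulose, blocked and probed with primary antibody overnight at 4 °C. Chemiluminescence detected on film and quantified by densitometry; band data as mean ± SD, Student's t-test.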

[3] = system: human NRF2 target genes in KYSE70 cells; assay: RNAseq of KYSE70 cells; assay type: cell-based; conditions: PYR 10 μM for 72 h, MIT 20 nM for 72 h
Method in brief: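 Total RNA from treated and control cells made into Illumina libraries and sequenced (150 bp). Reads aligned to hg38 with RefSeq annotation and counted per gene; DEGs called by fold-change cut-off and corrected p-values. Gene set enrichment analysis performed; overall NRF2 target-gene mRNA level calculated on natural log scale.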

[4] = system: NFE2L2 mRNA and NRF2 target genes; assay: qPCR of NFE2L2 mRNA and NRF2 target genes; assay type: cell-based, human
Method in brief: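 Gene expression quantified by real-time PCR using gene-specific primers and TaqMan probes on a 96-well real-time PCR system.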

[5] = system: NRF2 expression in Nrf2^WT MEEC; assay: NRF2 expression in mouse esophageal epithelial cells; assay type: cell-based
Method in brief: as §1

STAT3 = assay: pSTAT3 and STAT3 expression in KYSE70 cells; assay type: cell-based, human; conditions: up to 10 μM
Method in brief: as §1

DHFR = DHFR (Homo sapiens, UniProt P00374); assay: DHFR activity assay kit; assay type: biochemical; conditions: KYSE70 cells
Method in brief: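 Kit-based DHFR enzymatic assay followed by the decrease in A340nm over time; methotrexate 1 μM as reference DHFR inhibitor.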

global translation = assay: Protein synthesis assay; assay type: cell-based, human; conditions: KYSE70; PYR 10 μM, MIT 20 nM; CHX positive control
Method in brief: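 KYSE70 cells (37 °C, 5% CO₂) seeded at 2000 cells/well in 96-well plates; exposed to test compound or cycloheximide (positive control) in triplicate. Global translation measured with a commercial protein synthesis assay kit per manufacturer's protocol; cells imaged on a high-content imager.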

NRF2-ARE binding = NRF2-ARE binding (Homo sapiens, UniProt Q16236, W24C); assay: ELISA-based TransAM NRF2-ARE binding assay with KYSE70 nuclear extracts
Method in brief: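 TransAM ELISA: nuclear extract from untreated KYSE70 cells (20 μg/well) added to wells containing ARE oligonucleotide. Test compound, competitor or mutated competitor added, then 1 h incubation with mild agitation and washing. Anti-NRF2 antibody 1 h, then HRP-conjugated secondary antibody and substrate; A450nm read.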

NRF2 (NRF2^Mut-KYSE180) = NRF2 (NRF2^Mut-KYSE180) (Homo sapiens, UniProt Q16236, D77V); assay: CHX chase analysis of NRF2 half-life in KYSE180 cells; assay type: cell-based; conditions: PYR 10 μM, MIT 20 nM
Method in brief: (§2)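 Cells were grown in RPMI1640 GlutaMAX with 10% FBS and 1% penicillin/streptomycin at 37 °C, 5% CO₂. They were pre-incubated 4 h with test compound, then given 200 μg/ml cycloheximide to block protein synthesis. Cells were harvested at set time points after cycloheximide. Total lysates were run on SDS-PAGE and blotted for NRF2 and GAPDH, and band densities were used to calculate NRF2 half-life.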

NRF2 (NRF2^WT-KYSE450) = NRF2 (NRF2^WT-KYSE450) (Homo sapiens, UniProt Q16236); assay: CHX chase analysis of NRF2 half-life in KYSE450 cells; assay type: cell-based; conditions: PYR 10 μM, MIT 20 nM
Method in brief: as §2

[6] = biological target: NRF2 ubiquitination (KYSE70) (Homo sapiens, UniProt Q16236, W24C); assay: NRF2-IP and ubiquitin western blotting in KYSE70 cells; assay type: cell-based; conditions: NRF2^Mut-KYSE70; PYR 10 μM, MIT 20 nM; presence or absence of MG132
Method in brief: (§3)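 Cells treated with test compound, then with or without MG132 (10 μM), lysed in RIPA buffer. Lysate precleared on protein G agarose 1 h at 4 °C, then incubated with 1 μg anti-NRF2 antibody overnight at 4 °C with rotation. Immunocomplexes captured on protein G agarose 1.5 h at 4 °C, washed, boiled in 2X SDS loading buffer at 95 °C for 5 min, and immunoblotted for ubiquitin.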

[7] = biological target: NRF2 ubiquitination (KYSE180) (Homo sapiens, UniProt Q16236, D77V); assay: NRF2-IP and ubiquitin western blotting in KYSE180 cells; assay type: cell-based; conditions: NRF2^Mut-KYSE180; PYR 10 μM, MIT 20 nM; presence or absence of MG132
Method in brief: as §3

[8] = biological target: NRF2 ubiquitination (KYSE450) (Homo sapiens, UniProt Q16236); assay: NRF2-IP and ubiquitin western blotting in KYSE450 cells; assay type: cell-based; conditions: NRF2^WT-KYSE450; PYR 10 μM, MIT 20 nM; only in the presence of MG132
Method in brief: as §3

[9] = Pharmacokinetics of PYR in mice, i.p.; assay type: in vivo; conditions: 30 mg/kg/day; extrapolated from literature Cmax
[10] = mice, i.p., cited from earlier work
[11] = humans, 50 mg/day, p.o., 3 weeks; cited from earlier work

Sequence of NRF2 (NRF2^Mut-KYSE180) (Q16236 whole entry D77V): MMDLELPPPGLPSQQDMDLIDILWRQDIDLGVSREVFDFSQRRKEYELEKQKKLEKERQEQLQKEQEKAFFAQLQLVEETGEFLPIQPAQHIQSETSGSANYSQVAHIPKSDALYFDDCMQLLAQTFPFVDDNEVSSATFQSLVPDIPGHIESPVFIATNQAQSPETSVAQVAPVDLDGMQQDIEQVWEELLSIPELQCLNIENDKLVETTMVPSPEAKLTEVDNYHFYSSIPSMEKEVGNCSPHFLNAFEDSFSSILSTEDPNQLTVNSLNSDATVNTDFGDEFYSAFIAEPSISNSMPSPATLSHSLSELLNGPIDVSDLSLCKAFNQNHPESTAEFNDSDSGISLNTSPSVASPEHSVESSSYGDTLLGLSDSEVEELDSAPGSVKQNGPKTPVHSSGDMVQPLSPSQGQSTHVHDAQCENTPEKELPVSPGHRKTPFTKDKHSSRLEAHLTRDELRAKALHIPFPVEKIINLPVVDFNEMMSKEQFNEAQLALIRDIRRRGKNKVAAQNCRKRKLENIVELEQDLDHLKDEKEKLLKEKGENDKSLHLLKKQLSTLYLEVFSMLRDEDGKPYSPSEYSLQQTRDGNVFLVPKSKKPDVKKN
Sequence of NRF2 ubiquitination (KYSE180) (Q16236 whole entry D77V): as above
Sequence of DHFR (P00374 whole entry): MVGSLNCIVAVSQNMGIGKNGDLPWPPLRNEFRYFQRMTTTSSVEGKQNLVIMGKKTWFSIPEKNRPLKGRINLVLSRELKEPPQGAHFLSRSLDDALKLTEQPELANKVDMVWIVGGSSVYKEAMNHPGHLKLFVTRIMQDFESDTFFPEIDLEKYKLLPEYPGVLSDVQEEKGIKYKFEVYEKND
Sequence of NRF2 (NRF2^WT-KYSE450) (Q16236 whole entry): as the sequence (Q16236 whole entry D77V) above, with V77D counted along it
Sequence of NRF2 ubiquitination (KYSE450) (Q16236 whole entry): as the sequence (Q16236 whole entry D77V) above, with V77D counted along it
Sequence of NRF2 ubiquitination (KYSE70) (Q16236 whole entry W24C): as the sequence (Q16236 whole entry D77V) above, with W24C, V77D counted along it
Sequence of NRF2-ARE binding (Q16236 whole entry W24C): as the sequence (Q16236 whole entry D77V) above, with W24C, V77D counted along it

CCc1nc(N)nc(N)c1-c1ccc(Cl)cc1 [PYR, Pyrimethamine]
IC50 [1]: 0.23 µM | IC50 (KYSE180 cells): > 10 µM | Expression of nuclear NRF2 and cytoplasmic NQO1 [2]: inhibited the expression of nuclear NRF2 and cytoplasmic NQO1 in a dose- and time-dependent manner | Overall mRNA expression level of human NRF2 target genes [3]: significantly reduced | NFE2L2 mRNA and NRF2 target genes (AKR1B10, AKR1C2, AKR1C3, PGD, SLC7A11, TKT) by qPCR [4]: downregulation | NRF2 expression [5]: upregulated NRF2 expression | pSTAT3 and STAT3 expression (STAT3): did not significantly inhibit | Concentration from which DHFR activity is significantly inhibited (DHFR): ≥ 5 µM | Global translation (global translation): Neither PYR (10 μM) nor MIT (20 nM) inhibited global translation | NRF2-ARE binding activity (NRF2-ARE binding): did not observe any changes | Effect on NRF2 half-life (NRF2 (NRF2^Mut-KYSE180)): shortened NRF2 half-life | Effect on NRF2 half-life (NRF2 (NRF2^WT-KYSE450)): not changed | NRF2 ubiquitination [6]: promoted NRF2 ubiquitination | NRF2 ubiquitination [7]: promoted NRF2 ubiquitination | NRF2 ubiquitination [8]: slightly promoted NRF2 ubiquitination | Concentration expected in mouse tissues [9]: ~10 µM | Cmax ([10]; 12.5 mg/kg): 8.04 µM | Cmax ([10]; 25 mg/kg): 18.5 µM | Cmax ([10]; 50 mg/kg): 35.8 µM | Cmax ([10]; 75 mg/kg): 28.2 µM | Cmax [11]: 8.28 µM

From paper PMC10558795 (Redox Biology, 2023)
